Columns and labels:
[1] = target: Dual specificity testis-specific protein kinase 1 (Homo sapiens) (UniProt Q15569); experiment: Binding affinity to TESK1 assessed as percentage of kinase remaining bound to the bead at 1 uM by T7 phage display based binding assay
In short: (§1)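 Competition binding assay run by a contract lab. Each kinase was expressed as a fusion to T7 phage, full-length for small kinases and catalytic domain for large ones. Phage were mixed with an immobilized known kinase inhibitor on streptavidin magnetic beads and with test compound at a single 1 μM. Kinase/phage still bound to the beads was quantified by qPCR and expressed as % of DMSO control.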

[2] = target: Mitogen-activated protein kinase kinase kinase 20 (Homo sapiens) (UniProt Q9NYL2); experiment: Binding affinity to ZAK assessed as percentage of kinase remaining bound to the bead at 1 uM by T7 phage display based binding assay; in short: as §1
[3] = target: Serine/threonine-protein kinase PAK 6 (Homo sapiens) (UniProt Q9NQU5); experiment: Inhibition of PAK6 assessed as remaining enzyme activity at 1 uM relative to DMSO
In short: (§2)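 Radiometric kinase assay run robotically at room temperature for 30 min. Contained 10 mM magnesium acetate and [γ-33P]ATP (800 cpm/pmol) at 5, 20 or 50 μM, chosen per kinase to be at or below its ATP Km. Reactions were started with MgATP, stopped with orthophosphoric acid and spotted onto P81 filters. Result is mean % activity of duplicates at one inhibitor concentration versus DMSO control.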

[4] = target: Mitogen-activated protein kinase 12 (Homo sapiens) (UniProt P53778); experiment: Inhibition of p38-gamma assessed as remaining enzyme activity at 1 uM relative to DMSO
[5] = target: TGF-beta receptor type-2 (Homo sapiens) (UniProt P37173); experiment: Binding affinity to TGFBR2 assessed as percentage of kinase remaining bound to the bead at 1 uM by T7 phage display based binding assay; in short: as §1
[6] = target: RAC-beta serine/threonine-protein kinase (Homo sapiens) (UniProt P31751); experiment: Inhibition of PKBbeta assessed as remaining enzyme activity at 1 uM relative to DMSO; in short: as §2
[7] = target: Receptor tyrosine-protein kinase erbB-4 (Homo sapiens) (UniProt Q15303); experiment: Inhibition of HER4 assessed as remaining enzyme activity at 1 uM relative to DMSO
In short: (§3)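 Dundee kinase panel, radiometric: [γ-33P]ATP (800 cpm/pmol) at 5, 20 or 50 μM, at or below each kinase's ATP Km; 10 mM magnesium acetate; robotic, room temperature, 30 min. Reactions started with MgATP, stopped with orthophosphoric acid, spotted onto P81 filters. Inhibitor tested at a single concentration; mean % activity of duplicates relative to DMSO control.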

Ephrin type-A receptor 4 = Ephrin type-A receptor 4 (Homo sapiens, UniProt P54764); experiment: Inhibition of EphA4 by [gamma33-P]ATP based assay
In short: (§4)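 Radiometric [γ-33P]ATP kinase assay against Eph kinases, following a protocol similar to the Mg-acetate/MgATP filter-binding method.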

[8] = target: Tyrosine-protein kinase Srms (Homo sapiens) (UniProt Q9H3Y6); experiment: Binding affinity to SRMS assessed as percentage of kinase remaining bound to the bead at 1 uM by T7 phage display based binding assay; in short: as §1
[9] = target: Fibroblast growth factor receptor 4 (Homo sapiens) (UniProt P22455); experiment: Binding affinity to FGFR4 assessed as percentage of kinase remaining bound to the bead at 1 uM by T7 phage display based binding assay; in short: as §1
[10] = target: Tyrosine-protein kinase SYK (Homo sapiens) (UniProt P43405); experiment: Inhibition of SYK assessed as remaining enzyme activity at 1 uM relative to DMSO
[11] = target: MAP kinase-activated protein kinase 5 (Homo sapiens) (UniProt Q8IW41); experiment: Inhibition of PRAK assessed as remaining enzyme activity at 1 uM relative to DMSO
[12] = target: Proto-oncogene tyrosine-protein kinase Src (Homo sapiens) (UniProt P12931); experiment: Inhibition of Src assessed as remaining enzyme activity at 1 uM relative to DMSO
Ephrin type-A receptor 1 = Ephrin type-A receptor 1 (Homo sapiens, UniProt P21709); experiment: Inhibition of EphA1 by [gamma33-P]ATP based assay
[13] = target: NUAK family SNF1-like kinase 1 (Homo sapiens) (UniProt O60285); experiment: Inhibition of NUAK1 assessed as remaining enzyme activity at 1 uM relative to DMSO; in short: as §2
[14] = target: Rho-associated protein kinase 2 (Homo sapiens) (UniProt O75116); experiment: Inhibition of ROCK2 assessed as remaining enzyme activity at 1 uM relative to DMSO
Ephrin type-A receptor 3 = Ephrin type-A receptor 3 (Homo sapiens, UniProt P29320); experiment: Inhibition of EphA3 by [gamma33-P]ATP based assay; in short: as §4
[15] = target: MAP/microtubule affinity-regulating kinase 3 (Homo sapiens) (UniProt P27448); experiment: Inhibition of MARK3 assessed as remaining enzyme activity at 1 uM relative to DMSO
In short: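 Radiometric kinase assay run robotically at room temperature for 30 min, linear in time and enzyme. Conditions: 10 mM magnesium acetate, [γ-33P]ATP (800 cpm/pmol) at 5, 20 or 50 μM per kinase, at or below its ATP Km. Started with MgATP and stopped with orthophosphoric acid, then spotted on P81 filters. Reported as mean % activity of duplicates versus DMSO controls.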

[16] = target: Mitogen-activated protein kinase 13 (Homo sapiens) (UniProt O15264); experiment: Inhibition of p38delta assessed as remaining enzyme activity at 3 uM relative to DMSO
[17] = target: Serine/threonine-protein kinase TBK1 (Homo sapiens) (UniProt Q9UHD2); experiment: Inhibition of TBK1 assessed as remaining enzyme activity at 3 uM relative to DMSO
[18] = target: Cyclin-dependent kinase 2 (Homo sapiens) (UniProt P24941); experiment: Inhibition of CDK2 assessed as remaining enzyme activity at 3 uM relative to DMSO; in short: as §3
[19] = Inhibition of VEG-FR assessed as remaining enzyme activity at 3 uM relative to DMSO
[20] = target: Calcium/calmodulin-dependent protein kinase kinase 2 (Homo sapiens) (UniProt Q96RR4); experiment: Inhibition of CAMKKbeta assessed as remaining enzyme activity at 3 uM relative to DMSO; in short: as §3
[21] = target: Serine/threonine-protein kinase pim-1 (Homo sapiens) (UniProt P11309); experiment: Inhibition of PIM1 assessed as remaining enzyme activity at 3 uM relative to DMSO; in short: as §2
[22] = target: Serine/threonine-protein kinase PLK1 (Homo sapiens) (UniProt P53350); experiment: Inhibition of PLK1 assessed as remaining enzyme activity at 3 uM relative to DMSO
[23] = target: Serine/threonine-protein kinase 3 (Homo sapiens) (UniProt Q13188); experiment: Inhibition of MST2 assessed as remaining enzyme activity at 3 uM relative to DMSO; in short: as §2
[24] = target: Serine/threonine-protein kinase STK11 (Homo sapiens) (UniProt Q15831); experiment: Inhibition of LKB1 assessed as remaining enzyme activity at 3 uM relative to DMSO; in short: as §2
[25] = target: Serine/threonine-protein kinase Sgk1 (Homo sapiens) (UniProt O00141); experiment: Inhibition of SGK1 assessed as remaining enzyme activity at 3 uM relative to DMSO
[26] = target: Casein kinase I isoform alpha (Homo sapiens) (UniProt P48729); experiment: Inhibition of CK1 assessed as remaining enzyme activity at 3 uM relative to DMSO; in short: as §3

Chain of Ephrin type-A receptor 4 (P54764 whole entry): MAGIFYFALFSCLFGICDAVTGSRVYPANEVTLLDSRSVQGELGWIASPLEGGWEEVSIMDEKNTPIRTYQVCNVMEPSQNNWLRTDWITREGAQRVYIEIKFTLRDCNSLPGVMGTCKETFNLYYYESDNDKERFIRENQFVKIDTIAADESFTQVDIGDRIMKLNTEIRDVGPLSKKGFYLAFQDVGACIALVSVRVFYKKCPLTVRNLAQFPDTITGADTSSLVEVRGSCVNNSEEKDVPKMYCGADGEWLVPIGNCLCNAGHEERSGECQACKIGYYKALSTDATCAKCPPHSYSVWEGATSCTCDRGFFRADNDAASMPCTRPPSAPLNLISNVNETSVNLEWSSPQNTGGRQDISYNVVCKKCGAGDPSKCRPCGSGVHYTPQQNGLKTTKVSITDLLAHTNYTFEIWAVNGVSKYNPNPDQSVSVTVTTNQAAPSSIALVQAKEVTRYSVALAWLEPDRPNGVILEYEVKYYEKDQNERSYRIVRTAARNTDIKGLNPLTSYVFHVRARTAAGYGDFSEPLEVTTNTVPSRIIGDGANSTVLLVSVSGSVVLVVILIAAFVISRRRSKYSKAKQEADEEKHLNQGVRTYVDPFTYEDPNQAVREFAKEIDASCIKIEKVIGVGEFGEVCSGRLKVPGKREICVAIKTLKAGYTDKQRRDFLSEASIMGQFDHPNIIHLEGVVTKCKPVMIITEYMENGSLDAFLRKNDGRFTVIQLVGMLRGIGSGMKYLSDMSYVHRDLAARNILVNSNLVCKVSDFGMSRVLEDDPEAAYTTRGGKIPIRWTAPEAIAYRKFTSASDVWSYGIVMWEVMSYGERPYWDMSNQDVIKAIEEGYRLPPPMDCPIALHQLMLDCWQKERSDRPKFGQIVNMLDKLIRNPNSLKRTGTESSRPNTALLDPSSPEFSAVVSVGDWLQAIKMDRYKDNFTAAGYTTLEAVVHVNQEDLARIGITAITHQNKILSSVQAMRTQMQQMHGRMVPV
Chain of NUAK family SNF1-like kinase 1 (Homo sapiens) (O60285 whole entry): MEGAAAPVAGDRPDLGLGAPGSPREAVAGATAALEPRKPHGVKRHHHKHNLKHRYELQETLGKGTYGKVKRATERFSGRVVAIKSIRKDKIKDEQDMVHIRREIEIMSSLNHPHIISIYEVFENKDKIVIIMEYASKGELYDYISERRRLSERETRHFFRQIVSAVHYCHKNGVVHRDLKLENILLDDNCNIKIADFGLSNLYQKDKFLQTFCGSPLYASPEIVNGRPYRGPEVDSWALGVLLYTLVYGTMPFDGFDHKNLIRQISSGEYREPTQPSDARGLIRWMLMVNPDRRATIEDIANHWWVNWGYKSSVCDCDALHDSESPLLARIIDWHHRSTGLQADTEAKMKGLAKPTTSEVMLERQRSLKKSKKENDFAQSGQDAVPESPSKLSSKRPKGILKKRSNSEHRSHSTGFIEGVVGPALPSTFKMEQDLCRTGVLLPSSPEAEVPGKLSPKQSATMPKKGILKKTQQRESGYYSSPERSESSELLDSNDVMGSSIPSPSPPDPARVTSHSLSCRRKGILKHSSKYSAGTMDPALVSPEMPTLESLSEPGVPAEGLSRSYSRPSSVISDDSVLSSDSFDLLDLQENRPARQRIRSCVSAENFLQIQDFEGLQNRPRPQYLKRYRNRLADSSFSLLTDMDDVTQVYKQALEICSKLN
Chain of RAC-beta serine/threonine-protein kinase (Homo sapiens) (P31751 whole entry): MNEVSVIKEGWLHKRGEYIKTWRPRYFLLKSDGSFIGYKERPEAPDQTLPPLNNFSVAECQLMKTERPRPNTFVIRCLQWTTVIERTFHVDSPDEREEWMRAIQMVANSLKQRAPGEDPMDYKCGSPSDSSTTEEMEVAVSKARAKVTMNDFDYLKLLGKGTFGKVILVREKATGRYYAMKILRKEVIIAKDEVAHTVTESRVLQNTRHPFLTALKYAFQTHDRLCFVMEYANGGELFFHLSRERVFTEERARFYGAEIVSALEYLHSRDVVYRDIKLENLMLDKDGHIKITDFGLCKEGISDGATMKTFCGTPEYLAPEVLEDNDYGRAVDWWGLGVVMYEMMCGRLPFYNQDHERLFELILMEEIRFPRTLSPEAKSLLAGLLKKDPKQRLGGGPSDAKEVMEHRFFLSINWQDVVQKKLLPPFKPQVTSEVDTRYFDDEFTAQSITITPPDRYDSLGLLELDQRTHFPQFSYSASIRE
Chain of Fibroblast growth factor receptor 4 (Homo sapiens) (P22455 22-802 limits assumed): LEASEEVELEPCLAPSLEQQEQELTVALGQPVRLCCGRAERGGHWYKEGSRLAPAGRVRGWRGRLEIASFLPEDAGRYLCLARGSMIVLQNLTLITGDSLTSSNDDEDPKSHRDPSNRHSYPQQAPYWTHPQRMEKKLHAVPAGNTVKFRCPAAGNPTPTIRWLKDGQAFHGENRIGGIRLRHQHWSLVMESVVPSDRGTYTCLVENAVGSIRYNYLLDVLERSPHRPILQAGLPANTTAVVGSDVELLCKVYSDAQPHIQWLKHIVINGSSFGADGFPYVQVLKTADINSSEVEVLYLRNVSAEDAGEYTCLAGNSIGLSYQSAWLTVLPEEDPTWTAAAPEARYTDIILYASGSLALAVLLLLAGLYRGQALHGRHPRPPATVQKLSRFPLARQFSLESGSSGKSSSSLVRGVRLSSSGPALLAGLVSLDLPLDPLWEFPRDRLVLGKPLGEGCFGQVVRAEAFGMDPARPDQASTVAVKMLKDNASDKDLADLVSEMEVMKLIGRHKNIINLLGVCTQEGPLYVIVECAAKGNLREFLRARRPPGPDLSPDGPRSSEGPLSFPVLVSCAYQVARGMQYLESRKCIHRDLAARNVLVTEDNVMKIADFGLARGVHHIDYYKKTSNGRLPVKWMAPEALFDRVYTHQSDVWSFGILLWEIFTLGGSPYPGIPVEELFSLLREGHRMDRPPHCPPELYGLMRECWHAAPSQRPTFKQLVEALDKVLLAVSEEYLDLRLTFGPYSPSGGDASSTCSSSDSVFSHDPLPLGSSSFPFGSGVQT
Chain of Dual specificity testis-specific protein kinase 1 (Homo sapiens) (Q15569 whole entry, looked up, the tested form may be a part): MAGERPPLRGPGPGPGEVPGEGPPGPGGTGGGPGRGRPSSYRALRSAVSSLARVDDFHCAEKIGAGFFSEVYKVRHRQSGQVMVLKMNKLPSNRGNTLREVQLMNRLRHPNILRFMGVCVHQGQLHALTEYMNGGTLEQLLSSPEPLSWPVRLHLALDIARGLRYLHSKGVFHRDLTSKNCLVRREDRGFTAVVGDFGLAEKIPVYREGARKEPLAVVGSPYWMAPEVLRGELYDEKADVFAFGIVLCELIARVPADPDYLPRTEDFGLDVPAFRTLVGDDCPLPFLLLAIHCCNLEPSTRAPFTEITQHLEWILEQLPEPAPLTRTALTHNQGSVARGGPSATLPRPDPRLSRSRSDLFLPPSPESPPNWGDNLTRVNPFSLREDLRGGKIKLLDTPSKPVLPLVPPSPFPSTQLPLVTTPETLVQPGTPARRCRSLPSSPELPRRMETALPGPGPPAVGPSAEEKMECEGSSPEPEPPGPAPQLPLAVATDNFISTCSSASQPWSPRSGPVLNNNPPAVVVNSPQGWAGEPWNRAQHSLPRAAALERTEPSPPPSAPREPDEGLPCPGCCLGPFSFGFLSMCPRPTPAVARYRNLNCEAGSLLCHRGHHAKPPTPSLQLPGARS
Chain of Serine/threonine-protein kinase Sgk1 (Homo sapiens) (O00141 whole entry, canonical isoform): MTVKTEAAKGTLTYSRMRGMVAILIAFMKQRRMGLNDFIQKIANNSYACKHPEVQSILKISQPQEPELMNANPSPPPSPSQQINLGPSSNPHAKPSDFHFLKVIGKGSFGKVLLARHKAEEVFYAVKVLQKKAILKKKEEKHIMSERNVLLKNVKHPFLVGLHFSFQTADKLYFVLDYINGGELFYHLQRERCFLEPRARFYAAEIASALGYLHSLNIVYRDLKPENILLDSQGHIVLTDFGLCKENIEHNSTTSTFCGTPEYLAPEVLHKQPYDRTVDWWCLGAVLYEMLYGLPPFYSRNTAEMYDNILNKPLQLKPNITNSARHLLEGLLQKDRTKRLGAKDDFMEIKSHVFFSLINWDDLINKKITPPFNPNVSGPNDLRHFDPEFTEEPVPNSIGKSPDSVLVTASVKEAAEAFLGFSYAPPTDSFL
Chain of MAP kinase-activated protein kinase 5 (Homo sapiens) (Q8IW41 whole entry): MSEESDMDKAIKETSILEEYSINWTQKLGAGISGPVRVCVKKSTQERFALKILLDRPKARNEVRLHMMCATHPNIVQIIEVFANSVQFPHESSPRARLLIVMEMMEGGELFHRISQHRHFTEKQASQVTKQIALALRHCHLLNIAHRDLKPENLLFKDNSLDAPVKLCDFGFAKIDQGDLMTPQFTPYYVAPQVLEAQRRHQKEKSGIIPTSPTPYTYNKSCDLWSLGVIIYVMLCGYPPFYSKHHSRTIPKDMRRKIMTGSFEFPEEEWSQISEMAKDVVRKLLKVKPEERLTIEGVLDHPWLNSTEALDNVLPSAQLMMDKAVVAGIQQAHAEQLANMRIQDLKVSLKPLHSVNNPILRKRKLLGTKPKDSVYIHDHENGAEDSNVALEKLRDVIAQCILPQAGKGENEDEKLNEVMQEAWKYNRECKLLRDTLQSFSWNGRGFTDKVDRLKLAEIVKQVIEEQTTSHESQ
Chain of Mitogen-activated protein kinase 12 (Homo sapiens) (P53778 whole entry): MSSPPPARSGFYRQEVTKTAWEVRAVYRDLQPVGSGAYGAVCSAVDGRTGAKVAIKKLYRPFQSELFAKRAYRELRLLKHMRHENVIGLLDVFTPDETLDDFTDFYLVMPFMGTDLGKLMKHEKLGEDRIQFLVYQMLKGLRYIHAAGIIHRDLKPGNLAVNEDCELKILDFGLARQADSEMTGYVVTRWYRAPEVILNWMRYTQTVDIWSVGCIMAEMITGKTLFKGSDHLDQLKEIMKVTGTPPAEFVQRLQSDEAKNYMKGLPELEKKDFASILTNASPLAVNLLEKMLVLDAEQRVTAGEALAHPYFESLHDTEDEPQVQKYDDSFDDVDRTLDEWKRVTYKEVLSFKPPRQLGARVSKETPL

COc1ccccc1-n1c(-c2cc(O)ccc2C)cn2c3c(=O)[nH]c(=O)n(C)c3nc12
Activity [1]: 9.8% | Activity [2]: 15% | Activity [3]: 92% | Activity [4]: 84% | Activity [5]: 2.4% | Activity [6]: 104% | Activity [7]: 32% | IC50 (Ephrin type-A receptor 4): 3.3 nM | Activity [8]: 18% | Activity [9]: 100% | Activity [10]: 94% | Activity [11]: 81% | Activity [12]: 9% | IC50 (Ephrin type-A receptor 1): 2.9 nM | Activity [13]: 133% | Activity [14]: 77% | IC50 (Ephrin type-A receptor 3): 40 nM | Activity [15]: 96%

COc1ccccc1-n1c(-c2ccccc2C)cn2c3c(=O)[nH]c(=O)n(C)c3nc12
Activity [16]: 94% | Activity [17]: 79% | Activity [18]: 97% | Activity [19]: 106% | Activity [20]: 101% | Activity [21]: 96% | Activity [22]: 89% | Activity [23]: 95% | Activity [24]: 89% | Activity [25]: 124% | Activity [26]: 108%

Reference: ChEMBL document CHEMBL1154183, “Structure-based optimization of potent and selective inhibitors of the tyrosine kinase erythropoietin producing human hepatocellular carcinoma receptor B4 (EphB4)” (J Med Chem, 2009)
